TNAP act mid DEA: human TNAP enzyme activators, primary screen, biochemical, luminescent, intermediate phosphate acceptor level; Alkaline phosphatase, tissue-nonspecific isozyme (Homo sapiens), P05186; activation factor at 20 µM; purified TNAP, CDP-star luminescence, 100 mM DEA, 30 min; active compounds read high; scale: 0 levamisole-inhibited, 1 vehicle-only enzyme; 64,000 tested, under 10 active; AID 813, 2007;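 active means activation factor of at least 2 at 20 µM, relative to controls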
M1 antag: antagonists of rat M1 muscarinic receptor; CHO-M1 cells, Fluo-4 calcium, ACh EC80 antagonist mode; active compounds read low; B-score at 10 µM; 64,000 compounds, 3.4% hits;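 active means calcium fluorescence response, raw or row-and-column corrected B-score, differing from the plate sample mean either way at a set confidence level, mostly lower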
S1P3 agonist: human S1P3 receptor agonists, primary screen, cell-based, primary and confirmation, NFAT-BLA reporter | S1P3 NFAT-BLA reporter cells, agonism, FRET ratio; relative to 1 µM S1P, basal subtracted | 60,000 compounds, 0.1% hits | Sphingosine 1-phosphate receptor 3 (Homo sapiens), Q99500 | AID 373, 2006 | activation, % at 4.5 µM;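 active means activation above the screen-wide mean plus 3 SD, cut at about 4.5% in these data, passing the limit was not always enough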
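Benchmarks: high control 1 µM S1P / System: stable CHO line with human S1P3, Gα16, NFAT-BLA reporter / Dosing: single compound concentration, 4.5 µM final / Timing: 4 h compound at 37 °C, 2 h substrate at RT / Measured by: FRET β-lactamase substrate fluorescence, excitation 405 nm, 460/535 nm emission ratio, background-subtracted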
M1 agonist: M1 muscarinic receptor agonists, primary screen, CHO-M1 cells, Fluo-4 calcium, agonist mode; Fluo-4 calcium fluorescence; active compounds read high; B-score at 10 µM; 64,000 compounds, 3% hits; AID 626, 2007;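 active means fluorescence rise, raw or as B-score row- and column-corrected plate score, outside the 99.7% band of its plate's samples, either direction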
S1P1 ag-PAM: S1P1 agonists and agonism potentiators, primary screen, cell-based, primary and confirmation screens, CRE-bla reporter; Sphingosine 1-phosphate receptor 1 (Homo sapiens), P21453; S1P1 CRE-bla cells, forskolin, beta-lactamase FRET, potentiator mode; S1P1 agonist co-added at EC20, 2 nM; 100% = saturating reference agonist, 0% = basal; activation, % at 9.5 µM; 56,000 compounds, 0.57% hits; AID 449, 2006;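 active means activation above a cutoff set at the mean activation of all tested compounds plus 3 SD, cut at about 54% in these data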;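 further: forskolin at 4 µM as EC80 and the EC20 agonist is SEW2871; 100% = SEW2871 at its EC100 plus forskolin at EC80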
D1 allo mod: D1 CRE-luciferase signal change, two-sided – cell-based, HEK293 D1, dopamine EC30, D1 allosteric modulator project, primary screen; D(1A) dopamine receptor (Homo sapiens), P21728; 58,000 compounds, 5.9% hits; B-score at 10 µM; AID 641, 2007; dopamine EC30 potentiation; actives deviate in either direction;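 active means luminescence count or its row- and column-corrected plate score outside the 99.7% band of the plate's sample wells, on either side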
Target sequence (P21728 whole entry, looked up): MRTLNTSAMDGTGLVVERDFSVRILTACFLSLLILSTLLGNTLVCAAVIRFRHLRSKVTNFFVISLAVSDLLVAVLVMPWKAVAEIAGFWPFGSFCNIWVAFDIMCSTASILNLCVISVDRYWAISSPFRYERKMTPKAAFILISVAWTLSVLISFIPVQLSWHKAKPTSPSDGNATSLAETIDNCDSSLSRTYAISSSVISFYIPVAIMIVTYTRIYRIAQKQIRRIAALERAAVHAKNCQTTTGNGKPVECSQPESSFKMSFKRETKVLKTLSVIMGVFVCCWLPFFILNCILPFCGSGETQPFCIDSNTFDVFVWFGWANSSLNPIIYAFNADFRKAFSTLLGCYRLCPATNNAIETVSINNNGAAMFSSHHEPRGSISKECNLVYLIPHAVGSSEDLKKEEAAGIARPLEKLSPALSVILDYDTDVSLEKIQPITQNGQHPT
M1 ag confirm: rat M1 muscarinic receptor agonists, confirmation, CHO-M1 cells, Fluo-4 calcium, duplicate retest | fluorescence change (max-min) at 10 µM | AID 1488, 2009 | Fluo-4 calcium fluorescence, agonist mode; actives lie on both sides | 1,700 compounds, 19% hits | shares compounds with M1 agonist;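 active means fluorescence change differs from the solvent-only DMSO control mean at a set confidence level in both duplicate runs; inconclusive means differs from solvent-only control mean in just one of two runs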;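 further: an EC20 dose of acetylcholine follows compound addition during the same imaging run; raw fluorescence intensity difference in instrument units with no normalization to controls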
M4 agonist ctr: agonist activity at rat M4 receptor, confirmation, counter-screen for M1 allosteric modulator project, cell-based, agonist mode. shares compounds with M1 agonist. CHO M4/Gqi5 cells, Fluo-4 calcium fluorescence; actives lie on both sides. fluorescence change (max-min) at 10 µM. 1,700 compounds, 9% hits. AID 1741, 2009;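 active means fluorescence change differing from the plate's solvent-only control wells at 99.7% confidence in both duplicates, whether higher or lower; inconclusive means differs from solvent controls in only one of two duplicates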
* hit, by the source's call; u = inconclusive; x = not tested or not shown. An excerpt weighted towards active compounds, which were near 11% of everything screened.

SMILES	TNAP act mid DEA	M1 antag	S1P3 agonist	M1 agonist	S1P1 ag-PAM	D1 allo mod	M1 ag confirm	M4 agonist ctr
CC1CCCN(C/C(O)=C(\C#N)c2nc3ccccc3[nH]2)C1 (stereo not given)	1.3	-4.2*	-1	5.4*	-41	0.04	u	-28
O=C1c2ccccc2C(=O)N1c1ccc(S(=O)(=O)N2CCN(c3ccccc3)CC2)cc1	0.9	0.58	0	1.5	-10	0.013	x	x
COc1ccc(NC(=O)Nc2ccc3c(c2)N(C)C(=O)CS3)cc1OC	1	-1.5	0	3.1*	-36	-3.9	u	-28
OC1(c2ccc(F)cc2)CCN(Cc2nnnn2Cc2cccs2)CC1	0.9	-1.2	0	-0.25	5	0.17	x	x
Cc1ccc2nc(-c3ccccn3)cc(C(=O)N3CCN(c4ncccn4)CC3)c2c1	0.9	-2.1	-1	3.6*	-16	2.5	-1.9	-22
Cc1cccc2cc3c(N)c(C#N)sc3nc12	1	0.27	0	8.6*	-5	0.074	8.9	u
CC(C)(C)OCC(NC(=O)C(CC(N)=O)NC(=O)OC(C)(C)C)C(=O)OC(C)(C)C (stereo not given)	0.9	0.99	-1	-0.71	2	-0.038	x	x
O=C(NCc1ccco1)C(Cc1ccccc1)N1C(=O)C2C3C=CC(C3)C2C1=O (stereo not given)	1	-0.89	-1	4.5*	11	-1.2	u	-45
CCCCN(C)Cc1c(O)ccc2c(-c3ccccc3)cc(=O)oc12	0.9	-3.8*	-1	8.2*	6	x	-2.7	-21
Cc1cc(NS(=O)(=O)c2ccc(NC(=O)COc3ccccc3Cl)cc2)no1	0.9	-0.97	0	-0.36	8	1.1	x	x
CN(C)CCOc1ccccc1Cc1ccccc1	0.9	-6.4*	-2	33*	-8	-4.5	-3	-30
CC1CCCCN1S(=O)(=O)c1ccc(C(=O)Nc2nnc(-c3ccccc3Cl)o2)cc1 (stereo not given)	1	0.015	-1	-2.5*	17	2.5	u	-45
CCCCNc1cc(C)nc(NCc2ccccc2)n1	1.1	-3.2*	-2	6.4*	100	-4.4	-10	-22
Cc1nc(=O)c(-c2ccccc2)c(C)n1-c1ccc(O)c(C(=O)O)c1	1	0.35	0	0.2	x	-0.35	x	x
O=C(Nc1nc(-c2cc3ccccc3oc2=O)cs1)c1ccco1	0.9	-0.0027	-2	1.6*	3	x	2.6	-33
Nc1cc(-c2ccco2)no1	1	-0.03	0	-0.51	3	0.052	x	x
CCCSc1nnc(NC(=O)Nc2ccc(F)cc2)s1	0.9	-0.88	-3	3.4*	27	x	-7.2	-14
CC(C)c1nc(SCC(=O)N2CCN(c3ccccc3)CC2)c2c(=O)n(C)c(=O)n(C)c2n1	0.9	-3.6*	1	5.7*	14	-3.9*	u	-49
CN1CCc2c(sc3nc(SCC(N)=O)n(-c4ccccc4)c(=O)c23)C1	0.9	-0.07	x	-0.16	x	0.65	x	x
